This note sets out measurements from ChEMBL document CHEMBL1140131, “Synthesis and in vitro evaluation of 5-[(18)f]fluoroalkyl pyrimidine nucleosides for molecular imaging of herpes simplex virus type 1 thymidine kinase reporter gene expression” (J Med Chem, 2008).

Data set [1] concerns RG2. Put plainly: Cellular uptake in RG2 cells assessed per 10^6 cells at 0.2 MBq after 2 hrs. Type of data set: ADME, cell-based. The following applies: rat, rg2, 2 h. In short, it runs like this:
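Wild-type RG2 rat glioma monolayers (5 × 10^5 cells/well, 24 h growth) were incubated at 37 °C in 0.5 mL serum-free medium with about 0.2 MBq (5 μCi) of 18F-labelled nucleoside (SA 18.5–925 GBq/μmol). After 2 h they were washed with cold PBS, trypsinized and viable cells counted by trypan blue. Gamma counts (400–1600 keV) were normalized to viable cell number and to total activity, expressed as % per 10^6 cells. Three or more experiments, each in duplicate.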

Data set [2] relates to RG2. Nature of the data set: Selectivity index, ratio of cellular uptake in HSV1-tk gene overexpressing RG2TK+ cells to cellular uptake in RG2 cells. The format is functional, Rattus norvegicus. The method in brief:
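Tracer uptake measured in parallel in HSV1-tk-transduced RG2TK+ and wild-type RG2 glioma cells: 37 °C, serum-free medium, ~0.2 MBq 18F-tracer. Activity was gamma counted and normalized to viable cells and dose. The index is the average ratio of accumulation in RG2TK+ to accumulation in RG2.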

Data set [3] can be described thus: Cellular uptake in HSV1-tk gene overexpressing RG2TK+ cells assessed per 10^6 cells at 0.2 MBq after 2 hrs. Type of data set: ADME. The following applies: rat. In short, it runs like this: (§1)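 RG2 rat glioma cells transduced with HSV1-tk (kept in G418 250 mg/L), 5 × 10^5 cells/well, grown 24 h, then incubated at 37 °C in serum-free medium with ~0.02 MBq [125I]FIAU or ~0.2 MBq 18F-tracer. Sampled at 5–120 min. After cold PBS washes and trypsinization, cell-bound activity was gamma counted and normalized to viable (trypan blue) cells and to total dose. Mean ± S.D., ≥3 experiments in duplicate.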

The nature of data set [4]: Lipophilicity, log P at pH 7.4. The format is physicochemical. To be noted: buffer. The method in brief:
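Radiolabelled nucleoside (20 μL in water) was partitioned between 3 g 1-octanol and 3 g 0.1 M NaH2PO4 buffer, pH 7.4. The mixture was vortexed 3 min at room temperature, then centrifuged 5 min. Weighed 0.5 g samples of each layer were gamma counted, and the octanol layer was repartitioned until values were consistent. log P was taken as the log of the ratio of cpm/g octanol to cpm/g buffer. Triplicate, repeated three times.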

Data set [5] in a line: Inhibition of [125I]FIAU uptake in RG2TK+ cells overexpressing HSV1-tk gene. To be noted: Rattus norvegicus. The format is functional, cell-based. In short, it runs like this:
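HSV1-tk-expressing RG2TK+ glioma cells incubated 2 h with [125I]FIAU plus inhibitor at 0–300 μM. Cell-associated radioactivity measured. IC50 is the concentration giving 50% inhibition of [125I]FIAU uptake; mean ± S.D. of at least three experiments in duplicate.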

Data set [6] relates to RG2. Nature of the data set: Cytotoxicity against RG2 cells after 72 hrs by MTT assay. The format is cell-based. To be noted: rat, rg2, 72 h. In short, it runs like this: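 RG2 cells were seeded at 1.5 × 10^3/well, left overnight, then exposed to drug at 0.001–1000 μmol/L in culture medium, in quadruplicate, for 72 h at 37 °C. MTT (1 mg/mL) was added for 3 h and the formazan dissolved in DMSO. Absorbance was read at 490 nm with a 650 nm reference, blank subtracted, and growth given as % of untreated control. CC50 was taken as mean of three experiments.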

Data set [7] can be described thus: Cytotoxicity against HSV1-tk gene overexpressing RG2TK+ cells after 72 hrs by MTT assay. The format is cell-based. To be noted: rat. In short, it runs like this: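 RG2TK+ cells (HSV1-tk-transduced rat glioma) seeded at 1.5 × 10^3 cells/well overnight, then exposed to drug at 0.001–1000 μmol/L in quadruplicate for 72 h at 37 °C. MTT (1 mg/mL) added for 3 h; formazan dissolved in DMSO and read at 490 nm (650 nm reference). Blanks subtracted; growth given as % of untreated control. CC50 reported as mean ± S.E.M. of three experiments in duplicate.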
In general terms: Tetrazolium dyes change colour on reduction, which living cells bring about.

The test system of data set [8] is RG2. Nature of the data set: Cellular uptake in RG2 cells assessed per 10^6 cells at 0.02 MBq after 2 hrs. To be noted: rat, rg2, 2 h. The format is ADME, cell-based. The method in brief: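 Wild-type RG2 rat glioma monolayers (5 × 10^5 cells/well, grown 24 h at 37 °C in DMEM, 10% FBS) washed with warm PBS, then incubated at 37 °C in 0.5 mL serum-free medium with about 0.02 MBq [125I]FIAU (SA 2,200 Ci/mmol). After 2 h, cells were washed with cold PBS, trypsinized and counted for viability by trypan blue. Cell-associated gamma counts were normalized to viable cells and to activity added, given as % per 10^6 cells. Three or more experiments, each in duplicate.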

Data set [9] is described as follows: Cellular uptake in HSV1-tk gene overexpressing RG2TK+ cells assessed per 10^6 cells at 0.02 MBq after 2 hrs. Type of data set: ADME. The following applies: rat. The method in brief: as §1

SMILES strings stand for the structures. Where only a bound is given, the exact number is not on record here.

Consider `O=c1[nH]c(=O)n([C@H]2C[C@H](O)[C@@H](CO)O2)cc1CCC[18F]`, for which the Drug uptake came out at 0.41% with RG2 [1] and 8.2% in [3]. Further, the Ratio in the data set with RG2 [2] stood at 20.5. Besides, the logD in data set [4] was -0.57.

In data set [4], `O=c1[nH]c(=O)n([C@@H]2O[C@H](CO)[C@@H](O)[C@@H]2F)cc1/C=C/[123I]` returned a logD of 1.24.

The compound `O=c1[nH]c(=O)n([C@@H]2O[C@H](CO)[C@@H](O)[C@@H]2F)cc1CCCF` gave an IC50 in data set [5] of 51.2 µM. Besides, the CC50 in the data set on RG2 [6] came out at 121 µM; in data set [7] it was 209 µM.

As to `O=c1[nH]c(=O)n([C@@H]2O[C@H](CO)[C@@H](O)[C@@H]2F)cc1CCC[18F]`, the Drug uptake was 0.38% with RG2 [1] and 1.9% in [3]. In addition, the Ratio in the data set on RG2 [2] is recorded as 5. The same compound showed a logD in [4] of -0.12.

In [5], `O=c1[nH]c(=O)n([C@H]2C[C@H](O)[C@@H](CO)O2)cc1CCCF` came in with a 50% inhibitory concentration (IC50) of 7.6 µM. In addition, the half-maximal cytotoxic concentration (CC50) in the data set with RG2 [6] is greater than 450 µM; in data set [7] it was greater than 1000 µM.

For `O=c1[nH]c(=O)n([C@@H]2O[C@H](CO)[C@@H](O)[C@@H]2F)cc1CCCCC[18F]`, the Drug uptake with RG2 [1] is 0.24%; in data set [3] it was 1.2%. Also, in the data set with RG2 [2], the Ratio was determined as 5.5. The logD in data set [4] was determined as 0.74.

With `O=c1[nH]c(=O)n([C@H]2C[C@H](O)[C@@H](CO)O2)cc1CCCC[18F]`, the figures for the Drug uptake (with RG2 [1]; in data set [3]) were 0.59% and 8.4%, respectively. Moreover, the Ratio in the data set with RG2 [2] came to 14.9. In data set [4], the pH-dependent lipophilicity (logD) was -0.24.

In the case of `O=c1[nH]c(=O)n([C@@H]2O[C@H](CO)[C@@H](O)[C@H]2F)cc1/C=C/[123I]`, in [4], the logD amounted to 1.22.

In turn, `O=c1[nH]c(=O)n([C@H]2C[C@H](O)[C@@H](CO)O2)cc1CCCCCF` came in with a 50% inhibitory concentration (IC50) in data set [5] of 36.8 µM. The cytotoxic concentration (CC50) with RG2 [6] is greater than 750 µM; in [7] it was greater than 650 µM.

Regarding `O=c1[nH]c(=O)n([C@H]2C[C@H](O)[C@@H](CO)O2)cc1CCCCF`, the IC50 in data set [5] was 34.5 µM. Moreover, the half-maximal cytotoxic concentration (CC50) (in the data set with RG2 [6]; in [7]) was greater than 800 µM each time.

For `O=c1[nH]c(=O)n([C@H]2C[C@H](O)[C@@H](CO)O2)cc1CCCCC[18F]`, the Drug uptake in the data set with RG2 [1] turned out to be 0.23%; in data set [3], 4.4%. Besides, the Ratio in the data set with RG2 [2] is on record as 19.9. The compound also showed a pH-dependent lipophilicity (logD) in [4] of 0.23.

As for `O=c1[nH]c(=O)n([C@@H]2O[C@H](CO)[C@@H](O)[C@@H]2F)cc1CCCC[18F]`, the Drug uptake in the data set on RG2 [1] amounted to 0.66%; in data set [3] it was 3.7%. For the same compound, in the data set with RG2 [2], the Ratio amounted to 7.8. Besides, the logD in [4] turned out to be 0.27.

`Nc1nc(O)c2ncn(COC(CO)CO)c2n1` [GANCICLOVIR]: the CC50 in the data set with RG2 [6] came to 377 µM; in data set [7], 5.86 µM.

As to `O=c1[nH]c(=O)n([C@@H]2O[C@H](CO)[C@@H](O)[C@@H]2F)cc1CCCCCF`, inhibition in data set [5] was half-maximal at 22.9 µM (IC50). In addition, the CC50 was greater than 1000 µM in the data set with RG2 [6] and 375 µM in [7].

In [5], `O=c1[nH]c(=O)n([C@@H]2O[C@H](CO)[C@@H](O)[C@@H]2F)cc1CCCCF` showed an IC50 of 23 µM. Further, the cytotoxic concentration (CC50) in the data set on RG2 [6] turned out to be 355 µM; in data set [7] it was 346 µM.

For the compound `O=c1[nH]c(=O)n([C@@H]2O[C@H](CO)[C@@H](O)[C@@H]2F)cc1I` [FIALURIDINE], in [5], 0.7 µM corresponded to half-maximal inhibition (IC50). The CC50 in the data set with RG2 [6] is 80 µM; in data set [7] it was 0.79 µM.

With `O=c1[nH]c(=O)n([C@@H]2O[C@H](CO)[C@@H](O)[C@@H]2F)cc1[125I]`, the Drug uptake in the data set with RG2 [8] amounted to 3.4%; in [9], 29.4%. Further, in the data set with RG2 [2], the Ratio is 9.9. The logD in data set [4] was determined as 0.05.

Usually logD stands for lipophilicity at a set pH, counting ionised and neutral species. Low readings indicate a more hydrophilic compound, high ones a more lipophilic compound. The term IC50 denotes the concentration that inhibits the measured activity by half. In general, CC50 refers to the concentration at which the toxic effect on the cells reaches its halfway point.
